Source: PubChem (several laboratories)
Sampled rows, rich in hits. Any-hit rate of the full collection: about 4.3%.
Rin1-Abl PPI inh – human Rin1-Abl interaction inhibition; 360,000 tested, 0.4% active; TR-FRET Rin1/Abl binding, biochemical; P00519+Q13671; inhibition, % at 7.35 µM; in the data active = inhibition above about 5%, passing the limit was not always enough
PREPL inh – human PREPL enzyme inhibition; inhibition, % at 5.96 µM; recombinant PREPL, fluorescence polarization activity-based probe; 320,000 tested, 0.68% active; AID 2751; in the data active = inhibition above about 43%
RBBP9 inh – human RBBP9 hydrolase inhibition; O75884; recombinant RBBP9, FP-Rh probe fluorescence polarization; inhibition, % at 7.94 µM; 220,000 tested, 0.2% active; AID 1515;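 active = inhibition above the campaign mean of all tested compounds plus 3 SD, cut at about 14% in these data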
Target sequence (O75884 whole entry, looked up): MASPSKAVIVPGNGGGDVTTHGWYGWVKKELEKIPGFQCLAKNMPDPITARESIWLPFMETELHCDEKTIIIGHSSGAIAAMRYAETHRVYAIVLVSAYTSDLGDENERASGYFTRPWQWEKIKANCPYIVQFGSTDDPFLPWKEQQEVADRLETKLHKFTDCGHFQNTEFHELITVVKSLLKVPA
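System: RBBP9 protein / Buffer or medium: Tris/NaCl buffer pH 8.0 with 0.1% Pluronic / Probe or stimulus: Serine-hydrolase probe FP-Rh, 375 nM pre-mixing / Dosing: 7.94 µM single dose, 0.794% DMSO / Times: enzyme-compound preincubation 30 min, then probe labeling 45 min, 25 °C / Technique: fluorescence polarization (mP), excitation 525 nm, emission 598 nm / Replication: singlicate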
UBC13 inh – inhibitors of human UBC13 polyubiquitin chain formation; TR-FRET; inhibition, % at 20 µM; 330,000 tested, 0.47% active; AID 485273; in the data active = inhibition above about 45%, passing the limit was not always enough
Target sequence (P61088 whole entry, looked up): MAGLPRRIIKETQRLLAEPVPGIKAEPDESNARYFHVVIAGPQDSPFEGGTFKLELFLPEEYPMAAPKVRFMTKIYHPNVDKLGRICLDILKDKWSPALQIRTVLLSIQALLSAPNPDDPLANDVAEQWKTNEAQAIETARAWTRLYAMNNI
UBC9 SUMO inh – inhibitors of human SUMOylation (UBC9). P63279. HTRF SUMOylation assay, SAE1/SAE2 + UBC9, in vitro. inhibition, % at 35 µM. 290,000 tested, 0.36% active; in the data active = inhibition above about 50%, passing the limit was not always enough
ALR inh – human ALR oxidase inhibition via reduced H2O2 | purified ALR, DTT oxidation, H2O2 HRP-luminol luminescence | inhibition, % (concentration not given with the values) | 290,000 tested, 3.8% active | AID 485317;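 active = mean replicate inhibition above about 79%, with every replicate also reaching it, limit read from the data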
Target sequence (P55789 whole entry, looked up): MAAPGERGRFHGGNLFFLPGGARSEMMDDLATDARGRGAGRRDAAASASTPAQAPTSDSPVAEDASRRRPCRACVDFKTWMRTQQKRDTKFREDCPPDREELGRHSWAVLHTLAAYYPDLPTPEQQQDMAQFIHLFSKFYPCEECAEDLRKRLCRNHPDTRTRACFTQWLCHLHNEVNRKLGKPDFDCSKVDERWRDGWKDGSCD
Hits are given with their value.

Cc1cc(=O)oc(C)c1C(=O)NCCNC(=O)c1c(C)cc(=O)oc1C was read as Rin1-Abl PPI inh inactive, PREPL inh inactive, RBBP9 inh inactive, UBC13 inh inactive, UBC9 SUMO inh inactive and ALR inh inactive.
For CN(C)C1=NC[C@H](Cc2ccccc2)N1CCCC1CCCC1 the results were Rin1-Abl PPI inh inactive, PREPL inh inactive, UBC13 inh inactive and ALR inh inactive.
`COc1ccc2c3c([nH]c2c1)C(C)N(C(C)=O)CC3` (stereo unspecified) gave Rin1-Abl PPI inh inactive, PREPL inh inactive, RBBP9 inh inactive, UBC13 inh inactive, UBC9 SUMO inh inactive and ALR inh 97.
Screening O=C(CCS(=O)(=O)Cc1ccccc1)N1CCN(c2ccc([N+](=O)[O-])cc2)CC1 returned Rin1-Abl PPI inh inactive, PREPL inh inactive, RBBP9 inh inactive, UBC13 inh inactive, UBC9 SUMO inh inactive and ALR inh inactive.
CCOC(=O)c1c(C)[nH]c(C(=O)OCC(=O)Nc2sccc2C(N)=O)c1C was read as Rin1-Abl PPI inh inactive, PREPL inh inactive, UBC13 inh inactive and ALR inh inactive.
`O=C(CSc1nnc(NC(=O)C2CC2)s1)Nc1ccc2c(c1)OCCO2` gave Rin1-Abl PPI inh inactive, PREPL inh inactive, RBBP9 inh inactive, UBC13 inh inactive, UBC9 SUMO inh inactive and ALR inh inactive.
`Cc1cc(C(=O)Nc2c(F)cc(F)cc2Br)c(C)o1` gave Rin1-Abl PPI inh inactive, PREPL inh inactive, RBBP9 inh inactive, UBC13 inh inactive, UBC9 SUMO inh inactive and ALR inh 96.
For O=C(NNS(=O)(=O)c1ccc2ccccc2c1)c1cc(-c2ccccn2)nc2ccccc12 the results were Rin1-Abl PPI inh inactive, PREPL inh inactive, RBBP9 inh inactive, UBC13 inh inactive, UBC9 SUMO inh inactive and ALR inh 96.
For COc1cc(C2c3c([nH]c(=O)[nH]c3=O)Nc3ccc4ccccc4c32)cc(OC)c1OC (stereo unspecified) the results were Rin1-Abl PPI inh inactive, PREPL inh inactive, RBBP9 inh inactive, UBC13 inh inactive, UBC9 SUMO inh 77 and ALR inh inactive.
Screening C=C1CC[C@@H]2[C@](C)(CO)[C@H](O)CC[C@@]2(C)[C@@H]1C/C=C1/C(=O)OCC1O (stereo partly specified) returned Rin1-Abl PPI inh inactive.
Screening Cc1ccc(OCCC(=O)N2CCN(c3ccc(O)cc3)CC2)cc1 returned Rin1-Abl PPI inh inactive, PREPL inh inactive, RBBP9 inh inactive, UBC13 inh inactive, UBC9 SUMO inh inactive and ALR inh 100.
`O=C(/C=C/c1ccc(Br)cc1)NC(=S)NNC(=O)c1ccco1` gave Rin1-Abl PPI inh inactive, PREPL inh inactive, RBBP9 inh inactive, UBC13 inh inactive, UBC9 SUMO inh inactive and ALR inh 99.
`COCC(=O)N(Cc1cc2cc(C)ccc2[nH]c1=O)c1ccc(C)c(C)c1` gave Rin1-Abl PPI inh inactive, PREPL inh inactive, UBC13 inh inactive, UBC9 SUMO inh inactive and ALR inh inactive.
For COc1cccc(/C(C)=N/Nc2ccc(S(=O)(=O)N3CCCCC3)cn2)c1 the results were Rin1-Abl PPI inh inactive, PREPL inh inactive, UBC13 inh inactive and ALR inh inactive.
Screening Cc1ccccc1CSc1nnc(C)c(=O)[nH]1 returned Rin1-Abl PPI inh inactive, PREPL inh inactive, RBBP9 inh inactive, UBC13 inh inactive, UBC9 SUMO inh inactive and ALR inh 91.
Screening CCc1cc(C(=O)N2CCCC(CNC(=O)c3ccc(-c4ccccc4)cc3)C2)no1 (stereo unspecified) returned Rin1-Abl PPI inh inactive, PREPL inh inactive, RBBP9 inh inactive, UBC13 inh inactive, UBC9 SUMO inh inactive and ALR inh inactive.
`CSc1ccc(CNc2ccccc2)cc1` gave PREPL inh inactive, RBBP9 inh inactive, UBC13 inh inactive, UBC9 SUMO inh inactive and ALR inh 89.9.
C=CCn1c(=S)[nH]c2sc3c(c2c1=O)CCCC3 was read as Rin1-Abl PPI inh inactive, PREPL inh inactive, UBC13 inh inactive, UBC9 SUMO inh inactive and ALR inh inactive.
Cc1ccc(CNC(=O)c2cc(=O)c3ccc(C)cc3o2)cc1 was read as Rin1-Abl PPI inh inactive, PREPL inh inactive, UBC13 inh inactive, UBC9 SUMO inh inactive and ALR inh inactive.
C=CC[n+]1c(C)csc1Nc1ccc(C)cc1 was read as Rin1-Abl PPI inh inactive, PREPL inh inactive, RBBP9 inh inactive, UBC13 inh inactive, UBC9 SUMO inh inactive and ALR inh 98.9.
For CC[C@H](C)C(N)c1cn(C(CCCN=C(N)N)C(=O)N2CCNCC2)nn1 (stereo partly specified) the results were Rin1-Abl PPI inh inactive, PREPL inh inactive and UBC13 inh inactive.
Cn1cnnc1SCc1ccc(C(=O)N/N=C(\CCC(=O)O)c2ccc(C(C)(C)C)cc2)cc1 was read as Rin1-Abl PPI inh inactive, PREPL inh inactive, RBBP9 inh inactive, UBC9 SUMO inh inactive and ALR inh 98.
Screening CN(C)c1ccc(NC(=O)c2cnsn2)cc1 returned Rin1-Abl PPI inh inactive, PREPL inh inactive, RBBP9 inh inactive, UBC13 inh inactive, UBC9 SUMO inh inactive and ALR inh 99.2.
For Cc1ccc(-c2csc(/C(C#N)=C(\O)CN3CCN(C(=O)c4ccco4)CC3)n2)cc1 the results were Rin1-Abl PPI inh inactive, PREPL inh inactive, RBBP9 inh inactive, UBC13 inh inactive, UBC9 SUMO inh inactive and ALR inh 99.
Screening CC(OC(=O)C1=COCCO1)C(=O)NC1CCCC(C)C1C (stereo unspecified) returned Rin1-Abl PPI inh inactive.
`O=c1c(Cl)c(N2CCN(c3ccc(F)cc3)CC2)cnn1C12CC3CC(CC(C3)C1)C2` gave Rin1-Abl PPI inh inactive, PREPL inh inactive, RBBP9 inh inactive, UBC13 inh inactive, UBC9 SUMO inh inactive and ALR inh 77.1.
Cc1nc2ccccc2nc1SCC(=O)c1ccccc1 was read as Rin1-Abl PPI inh inactive, PREPL inh inactive, RBBP9 inh inactive, UBC13 inh inactive, UBC9 SUMO inh inactive and ALR inh inactive.
`CCOc1ccc(N(CC(=O)Nc2cccc(Cl)c2)S(=O)(=O)c2c(C)noc2C)cc1` gave Rin1-Abl PPI inh inactive, PREPL inh inactive, RBBP9 inh inactive, UBC13 inh inactive, UBC9 SUMO inh inactive and ALR inh 97.
`Cc1n[nH]c(=S)n1-c1ccc(Cl)cc1` gave Rin1-Abl PPI inh inactive, PREPL inh inactive, RBBP9 inh inactive, UBC13 inh inactive, UBC9 SUMO inh inactive and ALR inh 89.
Cc1ccc(S(=O)(=O)Nc2cc(=O)[nH]c(SCc3ccccc3Cl)n2)cc1 was read as Rin1-Abl PPI inh inactive, PREPL inh inactive, RBBP9 inh inactive, UBC13 inh inactive, UBC9 SUMO inh inactive and ALR inh 96.
Cc1cccc(NCc2ccc(N(C)C)cc2)n1 was read as Rin1-Abl PPI inh inactive, PREPL inh inactive, UBC13 inh inactive, UBC9 SUMO inh inactive and ALR inh 82.4.
For CCc1ccc(NC2CC(=O)N(CCc3ccc(OC)c(OC)c3)C2=O)cc1 (stereo unspecified) the results were Rin1-Abl PPI inh inactive, PREPL inh inactive, RBBP9 inh inactive, UBC13 inh inactive, UBC9 SUMO inh inactive and ALR inh inactive.
For O=C1CSC(c2ccc([N+](=O)[O-])cc2)N1c1ccccc1 (stereo unspecified) the results were Rin1-Abl PPI inh inactive, PREPL inh inactive, UBC13 inh inactive, UBC9 SUMO inh inactive and ALR inh 98.
O=C(NCCN1CCN(c2cccc(Cl)c2)CC1)c1ccc(CSc2nc3ccncc3[nH]2)cc1 was read as Rin1-Abl PPI inh inactive, PREPL inh inactive, RBBP9 inh inactive, UBC13 inh inactive, UBC9 SUMO inh inactive and ALR inh inactive.
